Published values of several laboratories.
Protocols differ between the studies behind these lines.
ADORA3: Adenosine receptor A3 (ADORA3, Homo sapiens, UniProt P0DMS8)
BRAF V600E: Serine/threonine-protein kinase B-raf (BRAF, Homo sapiens, UniProt P15056, V600E)
DRD2: D(2) dopamine receptor (DRD2, Homo sapiens, UniProt P14416)
Blk: Tyrosine-protein kinase Blk (Blk, Mus musculus, UniProt P16277)
PARP16: Protein mono-ADP-ribosyltransferase PARP16 (PARP16, Homo sapiens, UniProt Q8N5Y8)
NPY1R: Neuropeptide Y receptor type 1 (NPY1R, Homo sapiens, UniProt P25929)
AGTR1: Type-1 angiotensin II receptor (AGTR1, Homo sapiens, UniProt P30556)

| SMILES | target | test | setting | inhibition [%] |
| --- | --- | --- | --- | --- |
| C=CN1CCCn2c1nc1c2c(=O)n(C)c(=O)n1C | ADORA3 | ligand displacement, radioligand | 10 µM, cell membranes | 11 |
| Cc1ccc(C(CS(=O)(=O)c2ccccc2)=NNC(N)=S)cc1 | BRAF V600E | enzyme activity, inhibitor, ATP luminescence | 0.1 µM | 46 |
| CN(C)C1CCN(CC#Cc2nn(C3CCCC3)c3nc(NCc4ccccc4)ncc23)C1 (stereo not shown) | Ephrin type-B receptor 2 (EPHB2, Homo sapiens, UniProt P29323) | enzyme activity, inhibitor, FRET | 10 µM | 31 |
| NC(=S)NN=C(CS(=O)(=O)c1ccccc1)c1ccc(F)cc1 | BRAF V600E | enzyme activity, inhibitor, ATP luminescence | 10 nM | 34 |
| COc1ccccc1N1CCN(CC(O)Cn2cnc3c2c(=O)n(C)c(=O)n3C)CC1 (stereo not shown) | DRD2 | enzyme activity, inhibitor | 10 µM | 2.6 |
| CNC(=O)c1cc(Oc2ccc(NC(=O)Nc3ccc(Cl)c(C(F)(F)F)c3)cc2)ccn1 | Blk | enzyme activity, inhibitor | 10 µM | 51 |
| CCCCN1CCCn2c1nc1c2c(=O)n(C)c(=O)n1C | ADORA3 | ligand displacement, radioligand | 10 µM, cell membranes | 12 |
| Cc1ccc(C(CS(=O)(=O)c2ccccc2)=NNC2=NC(=O)C(=NNc3ccc(Cl)cc3)S2)cc1 | BRAF V600E | enzyme activity, inhibitor, ATP luminescence | 10 nM | 27 |
| Cc1ccc(Nc2nccc(N(C)c3ccc4c(C)n(C)nc4c3)n2)cc1S(N)(=O)=O | Dual specificity mitogen-activated protein kinase kinase 4 (Map2k4, Mus musculus, UniProt P47809) | enzyme activity, inhibitor | 10 µM | 63 |
| Cc1ccc(C(CS(=O)(=O)c2ccccc2)=NN=C2N=C(c3ccc(Br)cc3)CS2)cc1 | BRAF V600E | enzyme activity, inhibitor, ATP luminescence | 0.1 µM | 61 |
| O=C1NCCCc2ccc(F)cc21 | PARP16 | enzyme activity, inhibitor | 10 µM | 74 |
| Cc1ccc(C(CS(=O)(=O)c2ccccc2)=NNC2=NC(=O)C(=NNc3ccc([N+](=O)[O-])cc3)S2)cc1 | BRAF V600E | enzyme activity, inhibitor, ATP luminescence | 10 µM | 89 |
| O=C(c1ccc(F)cc1)N(Cc1ccccc1)C1CCCCC1 | NPY1R | cell-free assay | 10 µM | -9 |
| C=CCN1CCCn2c1nc1c2c(=O)n(C)c(=O)n1C | ADORA3 | ligand displacement, radioligand | 10 µM, cell membranes | 17 |
| Nc1ncnc2[nH]cnc12 | ADORA3 | ligand displacement, radioligand | 30 µM, cell membranes | 13 |
| [N-]=[N+]=N[C@@H](CC(=O)NO)Cc1ccc2ccccc2c1 | Endoplasmic reticulum aminopeptidase 2 (ERAP2, Homo sapiens, UniProt Q6P179) | enzyme activity, inhibitor, fluorescence | 300 µM | 24 |
| CNCc1ccc(-c2cc(-c3nc(-c4ccc(S(=O)(=O)C(C)C)cc4)cnc3N)on2)cc1 | Blk | enzyme activity, inhibitor | 2 µM | 36 |
| CCC(C)N1CCCn2c1nc1c2c(=O)n(C)c(=O)n1C (stereo not shown) | ADORA3 | ligand displacement, radioligand | 10 µM, cell membranes | 14 |
| CN(C(=O)N(C)C1C2CC3CC(C2)CC1C3)c1ccc(F)c(F)c1F (stereo not shown) | ephB (Mycobacterium tuberculosis, UniProt I6YC03) | enzyme activity, inhibitor | 10 nM | < 1 |
| O=C(Nc1ccc(S(=O)(=O)N2CCC(Cl)CC2)cc1)c1ccc([N+](=O)[O-])o1 | ADORA3 | ligand displacement, radioligand | 10 µM | 6 |
| COc1cc2c(cc1OC)-c1nnnn1CCC2 | PARP16 | enzyme activity, inhibitor | 10 µM | 83 |
| CC(=O)N[C@H]1CSSC[C@@H](C(=O)N[C@H](Cc2c[nH]c3ccccc23)C(N)=O)NC(=O)[C@@H](Cc2ccccc2)NC(=O)[C@H](CCCNC(=N)N)NC1=O | Melanocortin receptor 3 (MC3R, Homo sapiens, UniProt P41968) | ligand displacement, radioligand | 10 µM, 40 min | 35 |
| O=C(CSc1nc2nccnc2c(=O)n1CCc1ccccc1)Nc1nccs1 | Phosphatidylinositol 4-kinase type 2-alpha (PI4K2A, Homo sapiens, UniProt Q9BTU6) | enzyme activity, inhibitor | 10 µM | 9 |

| SMILES | target | test | setting | inhibition [%] |
| --- | --- | --- | --- | --- |
| COc1ccc(-c2ccc(CNCC(O)c3ccccc3)o2)cc1Cl (stereo not shown) | DRD2 | enzyme activity, inhibitor | 10 µM | 46 |
| O=C1NCCCc2c(O)cccc21 | PARP16 | enzyme activity, inhibitor | 10 µM | 0 |
| CC(O)c1ccc(-c2ccc(CNCCc3c[nH]c4ccccc34)o2)cc1 (stereo not shown) | DRD2 | enzyme activity, inhibitor | 10 µM | 36.8 |
| CC(C)N1CCCn2c1nc1c2c(=O)n(C)c(=O)n1C | ADORA3 | ligand displacement, radioligand | 10 µM, cell membranes | 8 |
| CCN(CC)CCNC(=O)c1c(C)[nH]c(/C=C2\C(=O)Nc3ccc(F)cc32)c1C | Blk | enzyme activity, inhibitor | 10 µM | 83 |
| CC(=O)Nc1ccc(N2C(=O)CC(NCCc3ccccc3)C2=O)cc1 (stereo not shown) | DRD2 | enzyme activity, inhibitor | 10 µM | 37.8 |
| COc1ccc(-c2csc(NN=C(CS(=O)(=O)c3ccccc3)c3ccc(F)cc3)n2)cc1 | BRAF V600E | enzyme activity, inhibitor, ATP luminescence | 0.1 µM | 51 |
| COCCOc1ccc(N2CCN(CCn3ncc4c3nc(N)n3nc(-c5ccco5)nc43)CC2)cc1 | ADORA3 | ligand displacement, radioligand | 10 µM, cell membranes | 35 |
| O=C1N=C(N2CCCCN2)S/C1=C\c1ccc(F)cc1O | NPY1R | ligand displacement, radioligand | 10 µM | < 10 |
| OC(CNCc1cccc(Oc2nnnn2-c2ccccc2)c1)c1ccccc1 (stereo not shown) | DRD2 | enzyme activity, inhibitor | 10 µM | 35.6 |
| Cc1ccc(C(CS(=O)(=O)c2ccccc2)=NNc2nc(-c3ccc(OCCCCOc4ccc(-c5csc(NN=C(CS(=O)(=O)c6ccccc6)c6ccc(C)cc6)n5)cc4)cc3)cs2)cc1 | BRAF V600E | enzyme activity, inhibitor, ATP luminescence | 0.1 µM | 57 |
| CCN(Cc1ccccc1C(F)(F)F)C(=O)C1CCN(S(=O)(=O)c2ccc3[nH]ncc3c2)CC1 | ADORA3 | ligand displacement, radioligand | 10 µM | 14 |
| Cc1ccc(C(CS(=O)(=O)c2ccccc2)=NNC2=NC(=O)C(=NNc3ccccc3)S2)cc1 | BRAF V600E | enzyme activity, inhibitor, ATP luminescence | 10 µM | 89 |
| CC(=O)c1nn(CC(=O)N2C[C@H](F)C[C@H]2C(=O)Nc2cccc(Br)n2)c2ccc(-c3cnc(C)nc3)cc12 | Neutrophil elastase (ELANE, Homo sapiens, UniProt P08246) | enzyme activity, inhibitor | 10 µM | 0.7 |
| Oc1cccc(Nc2nc(-c3ccc(F)cc3F)cs2)c1 | AGTR1 | cell-free assay | 10 µM | -7.2 |
| O=C1CC(N2CCN(Cc3ccccc3)CC2)C(=O)N1c1ccc2c(c1)OCCO2 (stereo not shown) | DRD2 | enzyme activity, inhibitor | 10 µM | 34.1 |
| CCCCn1c(=O)c2[nH]c(C34CC5CC(CC3C5)C4)nc2n(CCCO)c1=O | ADORA3 | ligand displacement, radioligand | 10 µM, cell membranes | 39 |
| COc1cc(NC(C)=O)c(Cl)cc1C(=O)Nc1nccs1 | AGTR1 | cell-free assay | 10 µM | 4.8 |
| CCCCCCN1CCCn2c1nc1c2c(=O)n(C)c(=O)n1C | ADORA3 | ligand displacement, radioligand | 10 µM, cell membranes | 39 |
| CCOc1ccc(N2C(=O)CC(NCCc3ccccc3Cl)C2=O)cc1 (stereo not shown) | DRD2 | enzyme activity, inhibitor | 10 µM | 42.5 |
| O=C(c1ccc(Cl)cc1)N(Cc1ccccc1)C1CCCCC1 | AGTR1 | cell-free assay | 10 µM | -0.9 |
| O=C(CCN1CCC(O)(c2ccc(F)cc2)C1)c1ccc2c(c1)OCCO2 (stereo not shown) | DRD2 | enzyme activity, inhibitor | 10 µM | 41.3 |
| Cn1cnc(Br)c1C1=CN(c2ncnc3[nH]cnc23)CCS1 | Serine/threonine-protein kinase Nek5 (NEK5, Homo sapiens, UniProt Q6P3R8) | enzyme activity, inhibitor, radiometric | 2 µM | 90.4 |
